Measured values as given in ChEMBL document CHEMBL3098013, “Novel pyrazole integrated 1,3,4-oxadiazoles: synthesis, characterization and antimicrobial evaluation” (2014).
In brackets after ≈: the same amount, converted by molar mass.

Columns and labels:
Type in all cases: functional
Fusarium verticillioides [1] = assay: Antimicrobial activity against Fusarium moniliforme MTCC 156 at 50 ug/ml after 48 hrs by disc diffusion method; details: MTCC 156, 48 h, read-out: DIZ
How it was run: (§1)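 Agar diffusion read-out is the diameter of the inhibition zone in mm. Each test was run in six replicates and reported as mean ± standard deviation, taken from at least three determinations.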

Aspergillus flavus [2] = assay: Antimicrobial activity against Aspergillus flavus MTCC 873 at 100 ug/ml after 48 hrs by disc diffusion method; details: MTCC 873, 48 h, read-out: DIZ; how it was run: as §1
Klebsiella pneumoniae [3] = assay: Antimicrobial activity against Klebsiella pneumoniae MTCC 3384 at 100 ug/ml after 24 hrs by disc diffusion method; details: MTCC 3384, 24 h, read-out: DIZ; how it was run: as §1
Staphylococcus aureus [4] = assay: Antimicrobial activity against Staphylococcus aureus MTCC 96 at 50 ug/ml after 24 hrs by disc diffusion method; details: MTCC 96, 24 h, read-out: DIZ; how it was run: as §1
Aspergillus flavus [5] = assay: Antimicrobial activity against Aspergillus flavus MTCC 873 at 50 ug/ml after 48 hrs by disc diffusion method; details: MTCC 873, 48 h, read-out: DIZ; how it was run: as §1
Bacillus cereus [6] = assay: Antimicrobial activity against Bacillus cereus MTCC 8372 at 50 ug/ml after 24 hrs by disc diffusion method; details: MTCC 8372, 24 h, read-out: DIZ; how it was run: as §1
Fusarium oxysporum [7] = assay: Antimicrobial activity against Fusarium oxysporum MTCC 284 at 50 ug/ml after 48 hrs by disc diffusion method; details: MTCC 284, 48 h, read-out: DIZ; how it was run: as §1
Klebsiella pneumoniae [8] = assay: Antimicrobial activity against Klebsiella pneumoniae MTCC 3384 at 50 ug/ml after 24 hrs by disc diffusion method; details: MTCC 3384, 24 h, read-out: DIZ; how it was run: as §1
Bacillus cereus [9] = assay: Antimicrobial activity against Bacillus cereus MTCC 8372 after 24 hrs by microdilution method; details: MTCC 8372, 24 h
How it was run: (§2)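 The minimal inhibitory concentration was determined by dilution, alongside minimal bactericidal concentration for bacterial strains and minimal fungicidal concentration for fungal strains. Tests were run in six replicates, and the value is the mean of at least three determinations.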

Bacillus cereus [10] = assay: Antimicrobial activity against Bacillus cereus MTCC 8372 at 100 ug/ml after 24 hrs by disc diffusion method; details: MTCC 8372, 24 h, read-out: DIZ; how it was run: as §1
Staphylococcus aureus [11] = assay: Antimicrobial activity against Staphylococcus aureus MTCC 96 at 100 ug/ml after 24 hrs by disc diffusion method; details: MTCC 96, 24 h, read-out: DIZ; how it was run: as §1
Escherichia coli [12] = assay: Antimicrobial activity against Escherichia coli MTCC 724 at 50 ug/ml after 24 hrs by disc diffusion method; details: MTCC 724, 24 h, read-out: DIZ; how it was run: as §1
Escherichia coli [13] = assay: Antimicrobial activity against Escherichia coli MTCC 724 after 24 hrs by microdilution method; details: MTCC 724, 24 h; how it was run: as §2
Aspergillus niger [14] = assay: Antimicrobial activity against Aspergillus niger MTCC 281 at 100 ug/ml after 48 hrs by disc diffusion method; details: MTCC 281, 48 h, read-out: DIZ; how it was run: as §1
Aspergillus flavus [15] = assay: Antimicrobial activity against Aspergillus flavus MTCC 873 after 48 hrs by microdilution method; details: MTCC 873, 48 h; how it was run: as §2
Aspergillus niger [16] = assay: Antimicrobial activity against Aspergillus niger MTCC 281 after 48 hrs by microdilution method; details: MTCC 281, 48 h; how it was run: as §2
Aspergillus niger [17] = assay: Antimicrobial activity against Aspergillus niger MTCC 281 at 50 ug/ml after 48 hrs by disc diffusion method; details: MTCC 281, 48 h, read-out: DIZ; how it was run: as §1
Fusarium oxysporum [18] = assay: Antimicrobial activity against Fusarium oxysporum MTCC 284 after 48 hrs by microdilution method; details: MTCC 284, 48 h; how it was run: as §2
Escherichia coli [19] = assay: Antimicrobial activity against Escherichia coli MTCC 724 at 100 ug/ml after 24 hrs by disc diffusion method; details: MTCC 724, 24 h, read-out: DIZ; how it was run: as §1
Fusarium oxysporum [20] = assay: Antimicrobial activity against Fusarium oxysporum MTCC 284 at 100 ug/ml after 48 hrs by disc diffusion method; details: MTCC 284, 48 h, read-out: DIZ; how it was run: as §1
Fusarium verticillioides [21] = assay: Antimicrobial activity against Fusarium moniliforme MTCC 156 after 48 hrs by microdilution method; details: MTCC 156, 48 h; how it was run: as §2
Klebsiella pneumoniae [22] = assay: Antimicrobial activity against Klebsiella pneumoniae MTCC 3384 after 24 hrs by microdilution method; details: MTCC 3384, 24 h; how it was run: as §2
Fusarium verticillioides [23] = assay: Antimicrobial activity against Fusarium moniliforme MTCC 156 at 100 ug/ml after 48 hrs by disc diffusion method; details: MTCC 156, 48 h, read-out: DIZ; how it was run: as §1
Staphylococcus aureus [24] = assay: Antimicrobial activity against Staphylococcus aureus MTCC 96 after 24 hrs by microdilution method; details: MTCC 96, 24 h; how it was run: as §2

For `Cc1c(-c2nnc(-c3ccc(Cl)cc3)o2)c(-c2ccc(Cl)cc2)nn1-c1ccccc1`, the zone of inhibition at 50 µg/mL (Fusarium verticillioides [1]) was 10 mm, the zone of inhibition at 100 µg/mL (Aspergillus flavus [2]) was 18 mm and the zone of inhibition at 100 µg/mL (Klebsiella pneumoniae [3]) was 11 mm. It also gave a zone of inhibition at 50 µg/mL (Staphylococcus aureus [4]) of 6 mm, a zone of inhibition at 50 µg/mL (Aspergillus flavus [5]) of 14 mm and a zone of inhibition at 50 µg/mL (Bacillus cereus [6]) of 6 mm. The zone of inhibition at 50 µg/mL (Fusarium oxysporum [7]) was 15 mm, the zone of inhibition at 50 µg/mL (Klebsiella pneumoniae [8]) was 8 mm and the MBC (Bacillus cereus [9]) was 260 µg/mL (≈ 581 µM). The MIC (Bacillus cereus [9]) was 40 µg/mL (≈ 89.4 µM), the zone of inhibition at 100 µg/mL (Bacillus cereus [10]) was 10 mm and the zone of inhibition at 100 µg/mL (Staphylococcus aureus [11]) was 12 mm. It also gave a zone of inhibition at 50 µg/mL (Escherichia coli [12]) of 10 mm, an MBC (Escherichia coli [13]) of 245 µg/mL (≈ 548 µM) and an MIC (Escherichia coli [13]) of 45 µg/mL (≈ 101 µM). For the same compound, the zone of inhibition at 100 µg/mL (Aspergillus niger [14]) was 26 mm, the MFC (Aspergillus flavus [15]) was 210 µg/mL (≈ 469 µM) and the MIC (Aspergillus flavus [15]) was 25 µg/mL (≈ 55.9 µM). The MFC (Aspergillus niger [16]) was 220 µg/mL (≈ 492 µM), the MIC (Aspergillus niger [16]) was 30 µg/mL (≈ 67.1 µM) and the zone of inhibition at 50 µg/mL (Aspergillus niger [17]) was 14 mm. For the same compound, the MFC (Fusarium oxysporum [18]) was 215 µg/mL (≈ 481 µM), the MIC (Fusarium oxysporum [18]) was 30 µg/mL (≈ 67.1 µM) and the zone of inhibition at 100 µg/mL (Escherichia coli [19]) was 16 mm. For the same compound, the zone of inhibition at 100 µg/mL (Fusarium oxysporum [20]) was 28 mm, the MFC (Fusarium verticillioides [21]) was 215 µg/mL (≈ 481 µM) and the MIC (Fusarium verticillioides [21]) was 25 µg/mL (≈ 55.9 µM). It also gave an MBC (Klebsiella pneumoniae [22]) of 250 µg/mL (≈ 559 µM), an MIC (Klebsiella pneumoniae [22]) of 50 µg/mL (≈ 112 µM) and a zone of inhibition at 100 µg/mL (Fusarium verticillioides [23]) of 19 mm. The MBC (Staphylococcus aureus [24]) was 250 µg/mL (≈ 559 µM) and the MIC (Staphylococcus aureus [24]) was 40 µg/mL (≈ 89.4 µM).
Compound `Cc1c(-c2nnc(-c3ccccc3)o2)c(-c2ccccc2)nn1-c1ccccc1` has a zone of inhibition at 50 µg/mL (Fusarium verticillioides [1]) of 4 mm, a zone of inhibition at 100 µg/mL (Aspergillus flavus [2]) of 8 mm and a zone of inhibition at 100 µg/mL (Klebsiella pneumoniae [3]) of 14 mm. For the same compound, the zone of inhibition at 50 µg/mL (Staphylococcus aureus [4]) was 6 mm, the zone of inhibition at 50 µg/mL (Aspergillus flavus [5]) was 4 mm and the zone of inhibition at 50 µg/mL (Bacillus cereus [6]) was 5 mm. The zone of inhibition at 50 µg/mL (Fusarium oxysporum [7]) was 3 mm, the zone of inhibition at 50 µg/mL (Klebsiella pneumoniae [8]) was 6 mm and the MBC (Bacillus cereus [9]) was 230 µg/mL (≈ 608 µM). It also gave an MIC (Bacillus cereus [9]) of 35 µg/mL (≈ 92.5 µM), a zone of inhibition at 100 µg/mL (Bacillus cereus [10]) of 9 mm and a zone of inhibition at 100 µg/mL (Staphylococcus aureus [11]) of 7 mm. The zone of inhibition at 50 µg/mL (Escherichia coli [12]) was 5 mm, the MBC (Escherichia coli [13]) was 260 µg/mL (≈ 687 µM) and the MIC (Escherichia coli [13]) was 40 µg/mL (≈ 106 µM). For the same compound, the zone of inhibition at 100 µg/mL (Aspergillus niger [14]) was 8 mm, the MFC (Aspergillus flavus [15]) was 280 µg/mL (≈ 740 µM) and the MIC (Aspergillus flavus [15]) was 40 µg/mL (≈ 106 µM). The MFC (Aspergillus niger [16]) was 270 µg/mL (≈ 713 µM), the MIC (Aspergillus niger [16]) was 45 µg/mL (≈ 119 µM) and the zone of inhibition at 50 µg/mL (Aspergillus niger [17]) was 5 mm. For the same compound, the MFC (Fusarium oxysporum [18]) was 275 µg/mL (≈ 727 µM), the MIC (Fusarium oxysporum [18]) was 50 µg/mL (≈ 132 µM) and the zone of inhibition at 100 µg/mL (Escherichia coli [19]) was 6 mm. The zone of inhibition at 100 µg/mL (Fusarium oxysporum [20]) was 8 mm, the MFC (Fusarium verticillioides [21]) was 290 µg/mL (≈ 766 µM) and the MIC (Fusarium verticillioides [21]) was 55 µg/mL (≈ 145 µM). For the same compound, the MBC (Klebsiella pneumoniae [22]) was 220 µg/mL (≈ 581 µM), the MIC (Klebsiella pneumoniae [22]) was 30 µg/mL (≈ 79.3 µM) and the zone of inhibition at 100 µg/mL (Fusarium verticillioides [23]) was 6 mm. It also gave an MBC (Staphylococcus aureus [24]) of 240 µg/mL (≈ 634 µM) and an MIC (Staphylococcus aureus [24]) of 35 µg/mL (≈ 92.5 µM).
Work on `COc1ccc(-c2nn(-c3ccccc3)c(C)c2-c2nnc(-c3ccccc3)o2)cc1` yielded a zone of inhibition at 50 µg/mL (Fusarium verticillioides [1]) of 3 mm, a zone of inhibition at 100 µg/mL (Aspergillus flavus [2]) of 8 mm and a zone of inhibition at 100 µg/mL (Klebsiella pneumoniae [3]) of 9 mm. The zone of inhibition at 50 µg/mL (Staphylococcus aureus [4]) was 4 mm, the zone of inhibition at 50 µg/mL (Aspergillus flavus [5]) was 2 mm and the zone of inhibition at 50 µg/mL (Bacillus cereus [6]) was 4 mm. For the same compound, the zone of inhibition at 50 µg/mL (Fusarium oxysporum [7]) was 4 mm, the zone of inhibition at 50 µg/mL (Klebsiella pneumoniae [8]) was 4 mm and the MBC (Bacillus cereus [9]) was 240 µg/mL (≈ 588 µM). For the same compound, the MIC (Bacillus cereus [9]) was 50 µg/mL (≈ 122 µM), the zone of inhibition at 100 µg/mL (Bacillus cereus [10]) was 9 mm and the zone of inhibition at 100 µg/mL (Staphylococcus aureus [11]) was 8 mm. It also gave a zone of inhibition at 50 µg/mL (Escherichia coli [12]) of 8 mm, an MBC (Escherichia coli [13]) of 240 µg/mL (≈ 588 µM) and an MIC (Escherichia coli [13]) of 35 µg/mL (≈ 85.7 µM). For the same compound, the zone of inhibition at 100 µg/mL (Aspergillus niger [14]) was 6 mm, the MFC (Aspergillus flavus [15]) was 270 µg/mL (≈ 661 µM) and the MIC (Aspergillus flavus [15]) was 50 µg/mL (≈ 122 µM). The MFC (Aspergillus niger [16]) was 275 µg/mL (≈ 673 µM), the MIC (Aspergillus niger [16]) was 45 µg/mL (≈ 110 µM) and the zone of inhibition at 50 µg/mL (Aspergillus niger [17]) was 2 mm. For the same compound, the MFC (Fusarium oxysporum [18]) was 280 µg/mL (≈ 685 µM), the MIC (Fusarium oxysporum [18]) was 40 µg/mL (≈ 97.9 µM) and the zone of inhibition at 100 µg/mL (Escherichia coli [19]) was 14 mm. The zone of inhibition at 100 µg/mL (Fusarium oxysporum [20]) was 6 mm, the MFC (Fusarium verticillioides [21]) was 290 µg/mL (≈ 710 µM) and the MIC (Fusarium verticillioides [21]) was 40 µg/mL (≈ 97.9 µM). It also gave an MBC (Klebsiella pneumoniae [22]) of 260 µg/mL (≈ 637 µM), an MIC (Klebsiella pneumoniae [22]) of 35 µg/mL (≈ 85.7 µM) and a zone of inhibition at 100 µg/mL (Fusarium verticillioides [23]) of 6 mm. It also gave an MBC (Staphylococcus aureus [24]) of 240 µg/mL (≈ 588 µM) and an MIC (Staphylococcus aureus [24]) of 40 µg/mL (≈ 97.9 µM).
